Values after ≈ are worked out from the molar mass of the structure shown.
Tests used:
Escherichia coli = assay: Antibacterial activity against Escherichia coli MTCC 2939 after 24 hrs by agar diffusion method; assay type: functional; settings: for MIC: Escherichia coli, MTCC 2939, 24 h
How it was run: (§1)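 Agar well diffusion following NCCLS. Bacteria kept on nutrient agar slants at 37 ± 0.5 °C for 24 h. Nutrient agar plates seeded with 0.1 mL of culture suspension in 0.85% sterile saline (10⁵ CFU/mL). Plates incubated at 37 ± 0.5 °C for 24 h. Zone of inhibition recorded in mm, and MIC noted. 1% DMSO used as control.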

Salmonella enterica = assay: Antibacterial activity against Salmonella typhi MTCC 98 after 24 hrs by agar diffusion method; assay type: functional, Salmonella enterica subsp. enterica serovar Typhi; settings: for MIC: Salmonella enterica, MTCC 98, 24 h
How it was run: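 NCCLS agar diffusion. Strain kept on nutrient agar slant at 37 ± 0.5 °C for 24 h. Nutrient agar plates seeded with 0.1 mL of a 10⁵ CFU/mL suspension in sterile 0.85% saline. Plates incubated at 37 ± 0.5 °C for 24 h. Read-out: zone of inhibition (mm) and MIC.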

Staphylococcus aureus = assay: Antibacterial activity against Staphylococcus aureus MTCC 96 after 24 hrs by agar diffusion method; assay type: functional; settings: for MIC: Staphylococcus aureus, MTCC 96, 24 h; how it was run: as §1
Bacillus subtilis = assay: Antibacterial activity against Bacillus subtilis MTCC 441 after 24 hrs by agar diffusion method; assay type: functional; settings: for MIC: Bacillus subtilis, MTCC 441, 24 h; how it was run: as §1
Aspergillus niger = assay: Antifungal activity against Aspergillus niger MTCC 281 after 24 to 48 hrs by agar diffusion method; assay type: functional
How it was run: (§2)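 Fungi grown on potato dextrose agar slants at 27 ± 0.2 °C for 24–48 h until sporulation. Spores suspended in sterile water with 1% Tween-80 and counted by haemocytometer (10⁶ CFU/mL). 0.1 mL spread on 2% agar PDA plates and held at 27 °C for 12 h. Wells then received 0.1 mL of compound at graded concentrations for MIC. Plates refrigerated 20 min for diffusion, then incubated at 27 ± 0.2 °C for […]. Zone read in mm. 1% DMSO used as control.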

Trichoderma viride = assay: Antifungal activity against Trichoderma viride MTCC 167 after 24 to 48 hrs by agar diffusion method; assay type: functional; how it was run: as §2
Penicillium chrysogenum = assay: Antifungal activity against Penicillium chrysogenum MTCC 160 after 24 to 48 hrs by agar diffusion method; assay type: functional; how it was run: as §2
Candida albicans = assay: Antifungal activity against Candida albicans MTCC 183 after 24 to 48 hrs by agar diffusion method; assay type: functional; how it was run: as §2
Fusarium verticillioides = assay: Antifungal activity against Fusarium moniliforme MTCC 156 after 24 to 48 hrs by agar diffusion method; assay type: functional; how it was run: as §2
[1] = Penicillium chrysogenum, MTCC 160
[2] = Fusarium verticillioides, MTCC 156

## CCCCc1nc(Cl)c(C2CC(c3cc(Cl)cc(Cl)c3O)=NN2c2nc(-c3ccc(Cl)cc3)cs2)[nH]1 (stereo not given)
Escherichia coli
  inhibition zone (IZ): 21 mm
  MIC: 25 µg/mL (≈ 43 µM)
Salmonella enterica
  inhibition zone (IZ): 18 mm
  MIC: 25 µg/mL (≈ 43 µM)
Staphylococcus aureus
  inhibition zone (IZ): 16 mm
  MIC: 25 µg/mL (≈ 43 µM)
Bacillus subtilis
  inhibition zone (IZ): 22 mm
  MIC: 25 µg/mL (≈ 43 µM)
Aspergillus niger
  inhibition zone (IZ): 19 mm
Aspergillus niger; Aspergillus niger, MTCC 281
  MIC: 25 µg/mL (≈ 43 µM)
Trichoderma viride
  inhibition zone (IZ): 18 mm
Trichoderma viride; Trichoderma viride, MTCC 167
  MIC: 25 µg/mL (≈ 43 µM)
Penicillium chrysogenum
  inhibition zone (IZ): 18 mm
Penicillium chrysogenum; [1]
  MIC: 25 µg/mL (≈ 43 µM)
Candida albicans
  inhibition zone (IZ): 16 mm
Candida albicans; Candida albicans, MTCC 183
  MIC: 25 µg/mL (≈ 43 µM)
Fusarium verticillioides
  inhibition zone (IZ): 15 mm
Fusarium verticillioides; [2]
  MIC: 25 µg/mL (≈ 43 µM)

## CCCCc1nc(Cl)c(C2CC(c3ccccc3O)=NN2c2nc(-c3ccc(Cl)cc3)cs2)[nH]1 (stereo not given)
Escherichia coli
  inhibition zone (IZ): 15 mm
  MIC: 50 µg/mL (≈ 97.6 µM)
Salmonella enterica
  inhibition zone (IZ): 10 mm
  MIC: 50 µg/mL (≈ 97.6 µM)
Staphylococcus aureus
  inhibition zone (IZ): 13 mm
  MIC: 50 µg/mL (≈ 97.6 µM)
Bacillus subtilis
  inhibition zone (IZ): 16 mm
  MIC: 50 µg/mL (≈ 97.6 µM)
Aspergillus niger
  inhibition zone (IZ): 14 mm
Aspergillus niger; Aspergillus niger, MTCC 281
  MIC: 25 µg/mL (≈ 48.8 µM)
Trichoderma viride
  inhibition zone (IZ): 16 mm
Trichoderma viride; Trichoderma viride, MTCC 167
  MIC: 25 µg/mL (≈ 48.8 µM)
Penicillium chrysogenum
  inhibition zone (IZ): 14 mm
Penicillium chrysogenum; [1]
  MIC: 25 µg/mL (≈ 48.8 µM)
Candida albicans
  inhibition zone (IZ): 15 mm
Candida albicans; Candida albicans, MTCC 183
  MIC: 25 µg/mL (≈ 48.8 µM)
Fusarium verticillioides
  inhibition zone (IZ): 13 mm
Fusarium verticillioides; [2]
  MIC: 25 µg/mL (≈ 48.8 µM)

## CCCCc1nc(Cl)c(C2CC(c3cc(I)cc(I)c3O)=NN2c2nc(-c3ccc(Cl)cc3)cs2)[nH]1 (stereo not given)
Escherichia coli
  inhibition zone (IZ): 20 mm
  MIC: 25 µg/mL (≈ 32.7 µM)
Salmonella enterica
  inhibition zone (IZ): 18 mm
  MIC: 25 µg/mL (≈ 32.7 µM)
Staphylococcus aureus
  inhibition zone (IZ): 16 mm
  MIC: 25 µg/mL (≈ 32.7 µM)
Bacillus subtilis
  inhibition zone (IZ): 20 mm
  MIC: 25 µg/mL (≈ 32.7 µM)
Aspergillus niger
  inhibition zone (IZ): 19 mm
Aspergillus niger; Aspergillus niger, MTCC 281
  MIC: 25 µg/mL (≈ 32.7 µM)
Trichoderma viride
  inhibition zone (IZ): 20 mm
Trichoderma viride; Trichoderma viride, MTCC 167
  MIC: 25 µg/mL (≈ 32.7 µM)
Penicillium chrysogenum
  inhibition zone (IZ): 16 mm
Penicillium chrysogenum; [1]
  MIC: 25 µg/mL (≈ 32.7 µM)
Candida albicans
  inhibition zone (IZ): 18 mm
Candida albicans; Candida albicans, MTCC 183
  MIC: 25 µg/mL (≈ 32.7 µM)
Fusarium verticillioides
  inhibition zone (IZ): 16 mm
Fusarium verticillioides; [2]
  MIC: 25 µg/mL (≈ 32.7 µM)

## CCCCc1nc(Cl)c(C2CC(c3cc(C)ccc3O)=NN2c2nc(-c3ccc(Cl)cc3)cs2)[nH]1 (stereo not given)
Escherichia coli
  inhibition zone (IZ): 11 mm
  MIC: 50 µg/mL (≈ 95 µM)
Salmonella enterica
  MIC: > 100 µg/mL
Staphylococcus aureus
  MIC: > 100 µg/mL
Bacillus subtilis
  inhibition zone (IZ): 12 mm
  MIC: 50 µg/mL (≈ 95 µM)
Aspergillus niger
  inhibition zone (IZ): 12 mm
Aspergillus niger; Aspergillus niger, MTCC 281
  MIC: 50 µg/mL (≈ 95 µM)
Trichoderma viride
  inhibition zone (IZ): 8 mm
Trichoderma viride; Trichoderma viride, MTCC 167
  MIC: 50 µg/mL (≈ 95 µM)
Penicillium chrysogenum; [1]
  MIC: > 100 µg/mL
Candida albicans
  inhibition zone (IZ): 10 mm
Candida albicans; Candida albicans, MTCC 183
  MIC: 50 µg/mL (≈ 95 µM)
Fusarium verticillioides
  inhibition zone (IZ): 11 mm
Fusarium verticillioides; [2]
  MIC: 50 µg/mL (≈ 95 µM)

## CCCCc1nc(Cl)c(C2CC(c3ccc(OC)cc3)=NN2c2nc(-c3ccc(Cl)cc3)cs2)[nH]1 (stereo not given)
Escherichia coli
  inhibition zone (IZ): 16 mm
  MIC: 25 µg/mL (≈ 47.5 µM)
Salmonella enterica
  inhibition zone (IZ): 14 mm
  MIC: 50 µg/mL (≈ 95 µM)
Staphylococcus aureus
  inhibition zone (IZ): 18 mm
  MIC: 25 µg/mL (≈ 47.5 µM)
Bacillus subtilis
  inhibition zone (IZ): 16 mm
  MIC: 25 µg/mL (≈ 47.5 µM)
Aspergillus niger
  inhibition zone (IZ): 16 mm
Aspergillus niger; Aspergillus niger, MTCC 281
  MIC: 25 µg/mL (≈ 47.5 µM)
Trichoderma viride
  inhibition zone (IZ): 14 mm
Trichoderma viride; Trichoderma viride, MTCC 167
  MIC: 25 µg/mL (≈ 47.5 µM)
Penicillium chrysogenum
  inhibition zone (IZ): 12 mm
Penicillium chrysogenum; [1]
  MIC: 50 µg/mL (≈ 95 µM)
Candida albicans
  inhibition zone (IZ): 14 mm
Candida albicans; Candida albicans, MTCC 183
  MIC: 25 µg/mL (≈ 47.5 µM)
Fusarium verticillioides
  inhibition zone (IZ): 12 mm
Fusarium verticillioides; [2]
  MIC: 25 µg/mL (≈ 47.5 µM)

## CCCCc1nc(Cl)c(C2CC(c3cc(C)cc(I)c3O)=NN2c2nc(-c3ccc(Cl)cc3)cs2)[nH]1 (stereo not given)
Escherichia coli
  inhibition zone (IZ): 14 mm
  MIC: 50 µg/mL (≈ 76.6 µM)
Salmonella enterica
  inhibition zone (IZ): 15 mm
  MIC: 25 µg/mL (≈ 38.3 µM)
Staphylococcus aureus
  inhibition zone (IZ): 15 mm
  MIC: 25 µg/mL (≈ 38.3 µM)
Bacillus subtilis
  inhibition zone (IZ): 12 mm
  MIC: 50 µg/mL (≈ 76.6 µM)
Aspergillus niger
  inhibition zone (IZ): 14 mm
Aspergillus niger; Aspergillus niger, MTCC 281
  MIC: 25 µg/mL (≈ 38.3 µM)
Trichoderma viride
  inhibition zone (IZ): 14 mm
Trichoderma viride; Trichoderma viride, MTCC 167
  MIC: 25 µg/mL (≈ 38.3 µM)
Penicillium chrysogenum
  inhibition zone (IZ): 12 mm
Penicillium chrysogenum; [1]
  MIC: 25 µg/mL (≈ 38.3 µM)
Candida albicans
  inhibition zone (IZ): 11 mm
Candida albicans; Candida albicans, MTCC 183
  MIC: 50 µg/mL (≈ 76.6 µM)
Fusarium verticillioides
  inhibition zone (IZ): 10 mm
Fusarium verticillioides; [2]
  MIC: 50 µg/mL (≈ 76.6 µM)

## NYSTATIN
Aspergillus niger
  MIC: 25 µg/mL
  inhibition zone (IZ): 18 mm
Trichoderma viride
  MIC: 25 µg/mL
  inhibition zone (IZ): 18 mm
Penicillium chrysogenum
  MIC: 25 µg/mL
  inhibition zone (IZ): 16 mm
Candida albicans
  MIC: 25 µg/mL
  inhibition zone (IZ): 18 mm
Fusarium verticillioides
  MIC: 25 µg/mL
  inhibition zone (IZ): 16 mm

Source: ChEMBL document CHEMBL1156256, “Poly(ethylene glycol) (PEG-400) as an alternative reaction solvent for the synthesis of some new 1-(4-(4'-chlorophenyl)-2-thiazolyl)-3-aryl-5-(2-butyl-4-chloro-1H-imidazol-5yl)-2-pyrazolines and their in vitro antimicrobial evaluation” (2010)
